Measurements as given in ChEMBL document CHEMBL2429734, “Expedient Synthesis of SMAMPs via Click Chemistry” (ACS Med Chem Lett, 2013).

Columns and labels:
Pseudomonas aeruginosa = assay: Antibacterial activity against Pseudomonas aeruginosa ATCC 10145 assessed as growth inhibition after 18 hrs by broth microdilution method in absence of 40% mouse serum; assay type: functional; settings: ATCC 10145, 18 h
Method in brief: (§1)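 MIC determined by Hancock's method for cationic antimicrobial peptides, a slight modification of the CLSI microbroth dilution method, run in medium without mouse serum. Strains were S. aureus ATCC 27660, E. coli ATCC 25922, E. faecalis ATCC 29212, P. aeruginosa ATCC 10145 and K. pneumoniae ATCC 13883.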

Klebsiella pneumoniae = assay: Antibacterial activity against Klebsiella pneumoniae ATCC 13883 assessed as growth inhibition after 18 hrs by broth microdilution method in absence of 40% mouse serum; assay type: functional; settings: ATCC 13883, 18 h; method in brief: as §1
Staphylococcus aureus [1] = assay: Antibacterial activity against Staphylococcus aureus ATCC 27660 assessed as growth inhibition after 18 hrs by broth microdilution method in absence of 40% mouse serum; assay type: functional; settings: ATCC 27660, 18 h; method in brief: as §1
Escherichia coli [2] = assay: Antibacterial activity against Escherichia coli ATCC 25922 assessed as growth inhibition incubated for 30 mins prior to inoculation measured after 18 hrs by broth microdilution method in presence of 40% mouse serum; assay type: functional
Method in brief: (§2)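 Hancock-modified CLSI microbroth dilution MIC run in the presence of 40% mouse serum against S. aureus ATCC 27660 or E. coli ATCC 25922. 40% was the highest serum level used because bacterial growth was impaired at higher percentages.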

Escherichia coli [3] = assay: Antibacterial activity against Escherichia coli ATCC 25922 assessed as growth inhibition after 18 hrs by broth microdilution method in absence of 40% mouse serum; assay type: functional; settings: ATCC 25922, 18 h; method in brief: as §1
Enterococcus faecalis = assay: Antibacterial activity against Enterococcus faecalis ATCC 29212 assessed as growth inhibition after 18 hrs by broth microdilution method in absence of 40% mouse serum; assay type: functional; settings: ATCC 29212, 18 h; method in brief: as §1
[4] = Hemolytic activity in human RBC assessed as release of hamoglobin after 1 hr; assay type: ADME, cell-based, Erythrocyte; settings: for HC50 at 1 h: human red blood cells
Method in brief: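 Lysis of human erythrocytes measured. HC50 was taken as the lowest concentration causing 50% lysis of the red blood cells.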

Staphylococcus aureus [5] = assay: Antibacterial activity against Staphylococcus aureus ATCC 27660 assessed as growth inhibition incubated for 30 mins prior to inoculation measured after 18 hrs by broth microdilution method in presence of 40% mouse serum; assay type: functional; method in brief: as §2
[6] = Ratio of compound HC50 to pexiganan HC50 for human RBC; assay type: ADME, cell-based; settings: erythrocyte
[7] = Selectivity ratio of HC50 for human RBC to MIC for Staphylococcus aureus ATCC 27660; assay type: functional
[8] = Selectivity ratio of HC50 for human RBC to MIC for Escherichia coli ATCC 25922; assay type: functional

Molecule	MIC (Pseudomonas aeruginosa) [µg/mL]	MIC (Klebsiella pneumoniae) [µg/mL]	MIC (Staphylococcus aureus [1]) [µg/mL]	MIC (Escherichia coli [2]) [µg/mL]	MIC (Escherichia coli [3]) [µg/mL]	MIC (Enterococcus faecalis) [µg/mL]	HC50 at 1 h [4] [µg/mL]	MIC (Staphylococcus aureus [5]) [µg/mL]	Ratio [6]	Selectivity ratio [7]	Selectivity ratio [8]	HC50 ([4]; erythrocyte, 1 h) [µg/mL]
NCCCOc1ccc(-n2cc(-c3ccc4ccc(-c5cn(-c6ccc(OCCCN)c(OCCCN)c6)nn5)cc4c3)nn2)cc1OCCCN.O=C(O)C(F)(F)F.O=C(O)C(F)(F)F.O=C(O)C(F)(F)F.O=C(O)C(F)(F)F	50	50	25	3.13	> 50	25	81	0.19				
NCCCOc1ccc(-n2cc(-c3cccc(-c4cn(-c5ccc(OCCCN)c(OCCCN)c5)nn4)c3)nn2)cc1OCCCN.O=C(O)C(F)(F)F.O=C(O)C(F)(F)F.O=C(O)C(F)(F)F.O=C(O)C(F)(F)F	50	> 50	12.5	6.25	> 50		> 1000	0.39	10	> 2500	> 160	
NCCCOc1cc(C#Cc2ccc3ccc(C#Cc4cc(OCCCN)cc(OCCCN)c4)cc3c2)cc(OCCCN)c1.O=C(O)C(F)(F)F.O=C(O)C(F)(F)F.O=C(O)C(F)(F)F.O=C(O)C(F)(F)F				12.5			3.4	3.13				
NCCCOc1cccc(-n2cc(-c3ccc4ccc(-c5cn(-c6cccc(OCCCN)c6)nn5)cc4c3)nn2)c1.O=C(O)C(F)(F)F.O=C(O)C(F)(F)F	> 50	> 50	> 50	> 50	> 50	50		12.5				
NCCCOc1cc(-n2cc(-c3ccc4ccc(-c5cn(-c6cc(OCCCN)c(OCCCN)c(OCCCN)c6)nn5)cc4c3)nn2)cc(OCCCN)c1OCCCN.O=C(O)C(F)(F)F.O=C(O)C(F)(F)F.O=C(O)C(F)(F)F.O=C(O)C(F)(F)F.O=C(O)C(F)(F)F.O=C(O)C(F)(F)F	12.5	> 50	12.5	25	25	50	828	0.19				
NCCCOc1cc(OCCCN)cc(-n2cc(-c3ccc4ccc(-c5cn(-c6cc(OCCCN)cc(OCCCN)c6)nn5)cc4c3)nn2)c1.O=C(O)C(F)(F)F.O=C(O)C(F)(F)F.O=C(O)C(F)(F)F.O=C(O)C(F)(F)F	> 50	50	12.5	6.25	> 50	25	693	0.39				
PEXIGANAN ACETATE												120
NCCCOc1cccc(-n2cc(-c3cccc(-c4cn(-c5cccc(OCCCN)c5)nn4)c3)nn2)c1.O=C(O)C(F)(F)F.O=C(O)C(F)(F)F	25	> 50	50	25	25	25		12.5				
NCCCOc1ccc(-n2cc(-c3ccc4ccc(-c5cn(-c6cc(OCCCN)c(OCCCN)c(OCCCN)c6)nn5)cc4c3)nn2)cc1OCCCN.O=C(O)C(F)(F)F.O=C(O)C(F)(F)F.O=C(O)C(F)(F)F.O=C(O)C(F)(F)F.O=C(O)C(F)(F)F	50	> 50	12.5	25	50	25	94	0.39				
NCCCOc1cc(OCCCN)cc(-c2ccc3ccc(-c4cc(OCCCN)cc(OCCCN)c4)cc3c2)c1.O=C(O)C(F)(F)F.O=C(O)C(F)(F)F.O=C(O)C(F)(F)F.O=C(O)C(F)(F)F				25			194	1.56				
NCCCOc1cc(OCCCN)cc(-n2cc(-c3ccc4c(ccc5cc(-c6cn(-c7cc(OCCCN)cc(OCCCN)c7)nn6)ccc54)c3)nn2)c1.O=C(O)C(F)(F)F.O=C(O)C(F)(F)F.O=C(O)C(F)(F)F.O=C(O)C(F)(F)F	25	> 50	25	12.5	> 50	50	109	0.39				
